Results taken from PMC8897028 (Acta Pharmaceutica Sinica. B, 2021).
Positions count from the first letter of the chain named.

Key:
Format in all cases: cell-based
mTRPV3 V662A = molecular target: T1, mTRPV3 V662A (Mus musculus, UniProt Q8K424, V662A); assay: whole-cell patch-clamp of mTRPV3 V662A mutant in HEK293 cells; conditions: compound 50 μmol/L; 2-APB; compared with WT mTRPV3
T1 sequence (Q8K424 1-791 V662A): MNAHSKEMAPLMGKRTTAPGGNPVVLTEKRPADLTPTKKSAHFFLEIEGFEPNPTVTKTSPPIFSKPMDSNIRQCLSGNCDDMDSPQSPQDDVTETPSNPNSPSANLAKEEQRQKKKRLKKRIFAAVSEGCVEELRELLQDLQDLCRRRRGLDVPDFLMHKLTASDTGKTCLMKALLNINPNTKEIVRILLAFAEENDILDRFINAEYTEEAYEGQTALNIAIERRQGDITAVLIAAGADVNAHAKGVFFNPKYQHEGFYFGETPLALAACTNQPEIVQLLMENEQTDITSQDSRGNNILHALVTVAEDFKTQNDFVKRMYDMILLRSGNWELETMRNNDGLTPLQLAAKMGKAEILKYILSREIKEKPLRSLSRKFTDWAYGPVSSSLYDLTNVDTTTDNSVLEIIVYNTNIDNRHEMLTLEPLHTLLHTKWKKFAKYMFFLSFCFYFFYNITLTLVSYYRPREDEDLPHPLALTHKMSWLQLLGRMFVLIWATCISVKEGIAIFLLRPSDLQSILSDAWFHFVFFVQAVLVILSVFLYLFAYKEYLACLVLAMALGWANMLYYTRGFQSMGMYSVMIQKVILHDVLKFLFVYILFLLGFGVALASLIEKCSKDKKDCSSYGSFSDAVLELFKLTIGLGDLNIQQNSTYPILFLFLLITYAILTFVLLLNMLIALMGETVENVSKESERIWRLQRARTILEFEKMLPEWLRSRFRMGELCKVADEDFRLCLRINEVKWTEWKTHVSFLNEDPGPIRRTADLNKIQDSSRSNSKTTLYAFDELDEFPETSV
In short: (§1)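 Mouse Trpv3 point mutants were made by site-directed mutagenesis, sequence-verified, and transiently expressed in HEK293 cells alongside wild-type mTRPV3. Whole-cell ramp recordings (−100 to +100 mV, 500 ms, holding 0 mV) were made at 22–24 °C. Currents were activated by 2-APB, and inhibition by 50 μmol/L test compound in the presence of 2-APB was compared with wild type; n = 3–8.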

hTRPV1 = hTRPV1 (Homo sapiens, UniProt Q8NER1); assay: whole-cell patch-clamp of TRPV1 currents in HEK293 cells; conditions: compound 50 μmol/L; current induced by capsaicin 1 μmol/L
In short: (§2)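 Human channel cDNAs were transiently transfected into HEK293 cells with Lipofectamine 2000. EGFP-positive cells were recorded whole-cell 18 h later at 22–24 °C with ~4.0 MΩ fire-polished pipettes. Cells were held at 0 mV with 500-ms ramps from −100 to +100 mV every 2 s. Test compound in perfusion solution was co-applied with agonist, and average current inhibition was summarised; n = 4–6.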

hTRPV4 = hTRPV4 (Homo sapiens, UniProt Q9HBA0); assay: whole-cell patch-clamp of TRPV4 currents in HEK293 cells; conditions: compound 50 μmol/L; current elicited by 100 nmol/L GSK1016790A
In short: as §2

hTRPA1 = hTRPA1 (Homo sapiens, UniProt O75762); assay: whole-cell patch-clamp of TRPA1 currents in HEK293 cells; conditions: compound 50 μmol/L; current evoked by AITC 300 μmol/L
In short: as §2

mTRPV3 T636A = molecular target: T2, mTRPV3 T636A (Mus musculus, UniProt Q8K424, T636A); assay: whole-cell patch-clamp of mTRPV3 T636A mutant in HEK293 cells; conditions: compound 50 μmol/L; 2-APB; compared with WT mTRPV3
T2 sequence (Q8K424 1-791 T636A): T1 sequence (Q8K424 1-791 V662A) with T636A, A662V
In short: as §1

hTRPA1, sequence (O75762 whole entry): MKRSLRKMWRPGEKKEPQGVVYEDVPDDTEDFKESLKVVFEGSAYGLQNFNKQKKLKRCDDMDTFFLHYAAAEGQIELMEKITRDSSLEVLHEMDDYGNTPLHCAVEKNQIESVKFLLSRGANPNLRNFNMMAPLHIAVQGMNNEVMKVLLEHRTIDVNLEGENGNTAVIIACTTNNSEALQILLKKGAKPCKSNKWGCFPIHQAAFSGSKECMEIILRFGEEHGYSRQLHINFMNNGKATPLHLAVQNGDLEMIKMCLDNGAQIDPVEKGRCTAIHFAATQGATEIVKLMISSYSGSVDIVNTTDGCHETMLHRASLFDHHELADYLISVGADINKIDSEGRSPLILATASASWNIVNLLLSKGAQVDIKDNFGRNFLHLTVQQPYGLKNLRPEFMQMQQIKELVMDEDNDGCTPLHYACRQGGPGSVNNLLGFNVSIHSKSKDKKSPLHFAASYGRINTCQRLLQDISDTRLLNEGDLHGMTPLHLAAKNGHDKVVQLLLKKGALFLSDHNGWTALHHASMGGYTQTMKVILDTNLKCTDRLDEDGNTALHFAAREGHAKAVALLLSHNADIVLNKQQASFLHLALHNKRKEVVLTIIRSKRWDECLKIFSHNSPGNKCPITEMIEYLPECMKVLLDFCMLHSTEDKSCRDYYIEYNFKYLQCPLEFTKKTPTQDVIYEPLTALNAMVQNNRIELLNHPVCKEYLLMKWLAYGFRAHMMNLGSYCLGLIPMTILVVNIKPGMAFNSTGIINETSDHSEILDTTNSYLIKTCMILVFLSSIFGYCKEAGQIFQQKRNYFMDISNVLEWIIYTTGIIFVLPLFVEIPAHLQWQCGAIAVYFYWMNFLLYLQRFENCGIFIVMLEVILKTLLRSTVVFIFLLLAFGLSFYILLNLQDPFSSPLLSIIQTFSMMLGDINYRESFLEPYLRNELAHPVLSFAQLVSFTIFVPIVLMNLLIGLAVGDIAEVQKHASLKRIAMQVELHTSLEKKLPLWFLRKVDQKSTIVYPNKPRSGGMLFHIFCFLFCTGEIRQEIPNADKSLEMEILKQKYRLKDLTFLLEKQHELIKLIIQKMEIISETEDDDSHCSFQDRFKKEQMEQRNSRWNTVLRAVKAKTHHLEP
hTRPV1, sequence (Q8NER1 whole entry, the tested form may be a part): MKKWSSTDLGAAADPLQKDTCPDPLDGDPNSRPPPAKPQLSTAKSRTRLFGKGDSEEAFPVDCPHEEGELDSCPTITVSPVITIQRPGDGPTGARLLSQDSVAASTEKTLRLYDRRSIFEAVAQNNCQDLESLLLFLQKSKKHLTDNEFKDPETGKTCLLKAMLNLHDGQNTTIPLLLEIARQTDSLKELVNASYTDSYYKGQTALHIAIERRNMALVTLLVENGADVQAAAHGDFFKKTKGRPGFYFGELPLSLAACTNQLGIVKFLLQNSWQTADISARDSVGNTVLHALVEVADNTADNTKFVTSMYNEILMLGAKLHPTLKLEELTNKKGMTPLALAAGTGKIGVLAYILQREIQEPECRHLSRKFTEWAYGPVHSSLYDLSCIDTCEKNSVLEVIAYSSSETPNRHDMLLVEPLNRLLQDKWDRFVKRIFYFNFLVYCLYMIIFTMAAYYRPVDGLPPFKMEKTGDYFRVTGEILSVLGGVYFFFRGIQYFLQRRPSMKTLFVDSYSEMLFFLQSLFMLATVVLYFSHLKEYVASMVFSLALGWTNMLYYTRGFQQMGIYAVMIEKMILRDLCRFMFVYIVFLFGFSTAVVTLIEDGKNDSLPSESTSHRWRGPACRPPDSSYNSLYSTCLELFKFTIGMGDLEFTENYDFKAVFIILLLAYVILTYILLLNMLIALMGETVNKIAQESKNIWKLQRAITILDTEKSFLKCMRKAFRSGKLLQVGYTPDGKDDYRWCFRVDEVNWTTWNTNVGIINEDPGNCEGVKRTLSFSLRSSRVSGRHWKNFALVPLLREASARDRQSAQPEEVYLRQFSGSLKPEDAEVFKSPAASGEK
hTRPV4, sequence (Q9HBA0 whole entry): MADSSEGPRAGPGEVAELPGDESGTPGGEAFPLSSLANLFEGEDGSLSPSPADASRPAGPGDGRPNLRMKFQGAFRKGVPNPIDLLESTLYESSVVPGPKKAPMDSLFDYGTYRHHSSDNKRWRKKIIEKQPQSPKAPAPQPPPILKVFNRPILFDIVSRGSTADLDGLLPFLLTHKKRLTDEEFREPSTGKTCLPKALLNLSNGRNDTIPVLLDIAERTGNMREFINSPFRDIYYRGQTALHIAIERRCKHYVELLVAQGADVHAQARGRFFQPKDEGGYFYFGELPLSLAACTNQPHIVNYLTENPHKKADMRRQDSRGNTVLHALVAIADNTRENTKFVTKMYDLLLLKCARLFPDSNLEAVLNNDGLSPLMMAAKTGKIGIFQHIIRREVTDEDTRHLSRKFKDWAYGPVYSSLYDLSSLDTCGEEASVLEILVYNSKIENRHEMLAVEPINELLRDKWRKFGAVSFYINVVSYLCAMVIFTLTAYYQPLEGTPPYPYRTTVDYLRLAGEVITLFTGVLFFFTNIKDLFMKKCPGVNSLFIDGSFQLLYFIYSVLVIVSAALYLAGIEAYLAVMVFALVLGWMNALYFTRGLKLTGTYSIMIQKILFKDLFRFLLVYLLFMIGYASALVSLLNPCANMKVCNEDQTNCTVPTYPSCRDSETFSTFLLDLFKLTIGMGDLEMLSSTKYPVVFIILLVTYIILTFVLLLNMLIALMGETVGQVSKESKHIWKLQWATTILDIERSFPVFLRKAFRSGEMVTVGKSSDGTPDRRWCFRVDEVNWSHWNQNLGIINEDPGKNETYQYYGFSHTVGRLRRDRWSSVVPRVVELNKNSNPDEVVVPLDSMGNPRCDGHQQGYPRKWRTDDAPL

Compound | effect of mutation on compound-induced inhibition of mTRPV3 currents (mTRPV3 V662A) | inhibition of TRPV1 currents (hTRPV1) | inhibition of TRPV4 current (hTRPV4) | inhibition of TRPA1 current (hTRPA1) | effect of mutation on compound-induced inhibition of mTRPV3 currents (mTRPV3 T636A)
O=C(/C=C/c1ccc(O)c(O)c1)O[C@@H]1C[C@](O)(C(=O)O)C[C@@H](OC(=O)/C=C/c2ccc(O)c(O)c2)[C@H]1O [IAA, isochlorogenic acid A] | no obvious effect | no obvious inhibition | no inhibitory effect | no inhibitory effect | markedly reduced
O=C(/C=C/c1ccc(O)c(O)c1)O[C@@H]1[C@H](O)C[C@@](O)(C(=O)O)C[C@H]1OC(=O)/C=C/c1ccc(O)c(O)c1 [IAB, isochlorogenic acid B] | no obvious effect | no obvious inhibition | no inhibitory effect | no inhibitory effect | markedly reduced
